The values below come from ChEMBL document CHEMBL4265873, “Design and discovery of silybin analogues as antiproliferative compounds using a ring disjunctive - Based, natural product lead optimization approach” (Eur J Med Chem, 2017).

SMILES strings stand for the structures.

Assay [1] relates to CHO. In words: Cytotoxicity in CHO cells assessed as reduction in cell viability incubated for 68 hrs by MTT assay. It counts as cell-based. To be noted: Cricetulus griseus. A digest of the protocol: (§1)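 Cells were trypsinised and seeded at 5x10^3 cells/well. Compound was added at 0, 0.1, 0.3, 1, 3, 10, 30 and 100 µM for 68 h. MTT (4 mg/mL solution) was then added for 4 h, and the formazan was dissolved in DMSO. Absorbance read at 570 nm. IC50 was derived from % survival across the eight concentrations. Mean ± SD of three independent experiments, each in triplicate.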

Assay [2] has as its system MDA-MB-231. Description: Cytotoxicity in human MDA-MB-231 cells assessed as reduction in cell viability incubated for 68 hrs by MTT assay. As to conditions: MDA-MB-231, 68 h. The format is functional, cell-based. The essentials: as §1
Assay [3] can be described thus: Cytotoxicity in human CRL1459 cells assessed as reduction in cell viability incubated for 68 hrs by MTT assay. The format is cell-based. The essentials:
as §1

Assay [4] deals with 2008. In words: Cytotoxicity in human OV2008 cells assessed as reduction in cell viability incubated for 68 hrs by MTT assay. It counts as functional, cell-based. To be noted: Homo sapiens, 2008, 68 h. The essentials:
as §1

Assay [5] deals with HEK293. Description: Cytotoxicity in HEK293 cells assessed as reduction in cell viability incubated for 68 hrs by MTT assay. It counts as cell-based. To be noted: Homo sapiens, HEK293, 68 h. A digest of the protocol: as §1
A general note: Formazan colour is commonly taken as a measure of viable cells.

Assay [6] relates to MCF7. Description: Cytotoxicity in human MCF7 cells assessed as reduction in cell viability incubated for 68 hrs by MTT assay. The format is functional, cell-based. To be noted: MCF7, 68 h. The essentials:
as §1

For assay [7], the system named is DU-145. In words: Cytotoxicity in human DU145 cells assessed as reduction in cell viability incubated for 68 hrs by MTT assay. It counts as functional, cell-based. To be noted: DU-145, 68 h. The essentials:
as §1

For assay [8], the system named is PANC-1. Description: Cytotoxicity in human PANC1 cells assessed as reduction in cell viability incubated for 68 hrs by MTT assay. It counts as functional, cell-based. As to conditions: PANC-1, 68 h. A digest of the protocol:
as §1

For assay [9], the system named is ZR-75-1. Description: Cytotoxicity in human ZR-75-1 cells assessed as reduction in cell viability incubated for 68 hrs by MTT assay. As to conditions: ZR-75-1, 68 h. The format is functional, cell-based. The essentials:
as §1

Assay [10] deals with A2780. Description: Cytotoxicity in human A2780 cells assessed as reduction in cell viability incubated for 68 hrs by MTT assay. It counts as functional, cell-based. As to conditions: A2780, 68 h. A digest of the protocol:
as §1

For assay [11], the system named is BT-20. In words: Cytotoxicity in human BT20 cells assessed as reduction in cell viability incubated for 68 hrs by MTT assay. To be noted: BT-20, 68 h. The format is functional, cell-based. The essentials: as §1
Assay [12] relates to MCF7. Description: Potency index, ratio of IC50 for silybin to IC50 for test compound for cytotoxicity in human MCF7 cells assessed as reduction in cell viability incubated for 68 hrs by MTT assay. It counts as functional.

`O=C(/C=C/c1cccc(OCc2ccccc2)c1)c1ccc(Cl)c(Cl)c1Cl`: the IC50 (in general, the midpoint of a concentration-inhibition curve) in assay [1] was 8.6 µM; in assay [2], 2.4 µM; in assay [3], 2.5 µM; in [4], 1.5 µM; in [5], 2.4 µM; in assay [6], 2.4 µM. Moreover, the IC50 in assay [7] came out at 6.4 µM; in assay [8], 2.4 µM; in assay [9], 6.2 µM; in assay [10], 1.5 µM; in assay [11] it was 3.9 µM.

As to `O=C(/C=C/c1cccc(OCc2ccccc2)c1)c1ccccc1Br`, the IC50 in assay [1] was 9.1 µM; in assay [2], 1.8 µM; in [3], 2.4 µM; in assay [4], 1.2 µM; in [5] it was 2.2 µM; in assay [6], 1.6 µM. The IC50 is 3 µM in assay [7]; 61.2 µM in assay [8]; 2.9 µM in assay [9]; 2.5 µM in assay [10]; 1.8 µM in assay [11]. In assay [12], the “Ratio IC50” value is 142.

`Cc1ccc(C(=O)/C=C/c2cccc(OCc3ccccc3)c2)cc1`: the half-inhibitory concentration (IC50) in [1] was 26.4 µM; in assay [2], 15.6 µM; in assay [3], 19.8 µM; in assay [4], 12.9 µM; in assay [5], 8.2 µM; in assay [6], 21.7 µM. For the same compound, the IC50 was determined as 25.6 µM in assay [7]; 41.6 µM in assay [8]; 25.8 µM in assay [9]; 20.5 µM in assay [10]; 61 µM in [11].

Turning to `COc1ccc(C(=O)/C=C/c2cccc(OCc3ccccc3)c2)cc1`, the half-maximal inhibitory concentration (IC50) in [1] was 22.9 µM; in assay [2], 12.4 µM; in assay [3], 25.4 µM; in [4], 17.2 µM; in assay [5], 79.8 µM; in assay [6], 6 µM. Moreover, the IC50 was 51.3 µM in assay [7]; 44.3 µM in assay [8]; 19.9 µM in [9]; 38.1 µM in [10]; 38.3 µM in assay [11].

As to `COc1cc(C2Oc3cc(/C=C/C(=O)c4ccccc4O)ccc3OC2CO)ccc1O` (stereo not given), the IC50 in [6] was 12.1 µM.

`O=C(/C=C/c1cccc(OCc2ccccc2)c1)c1ccc(Cl)cc1`: the IC50 in [1] amounted to 43.6 µM; in assay [2], 21.5 µM; in [3], 12.8 µM; in assay [4], 20 µM; in assay [5] it was 22.8 µM; in [6], 24.8 µM. Moreover, the IC50 came to 43.4 µM in [7]; 21.3 µM in [8]; 20 µM in assay [9]; 56.4 µM in [10]; 63.2 µM in assay [11].

Regarding `O=C(/C=C/c1cccc(OCc2ccccc2)c1)c1ccc(Cl)cc1Cl`, the IC50 in [1] worked out at 27.5 µM; in [2], 6.8 µM; in assay [3], 7.8 µM; in [4] it was 5.2 µM; in assay [5], 24.9 µM; in assay [6], 9.4 µM. For the same compound, the IC50 stood at 27.3 µM in assay [7]; 27.2 µM in assay [8]; 9.4 µM in assay [9]; 21.4 µM in assay [10]; 19.2 µM in assay [11].

For `O=C(/C=C/c1cccc(OCc2ccccc2)c1)c1ccc(Br)cc1`, the IC50 was 9 µM in [1]; 6.4 µM in assay [2]; 5.3 µM in assay [3]; 1 µM in [4]; 5.4 µM in assay [5]; 6.5 µM in assay [6]. Besides, the IC50 worked out at 5.7 µM in assay [7]; 2.1 µM in assay [8]; 6.5 µM in assay [9]; 1.8 µM in [10]; 7.4 µM in [11].

For the compound `COc1cc([C@H]2Oc3cc([C@H]4Oc5cc(O)cc(O)c5C(=O)[C@@H]4O)ccc3O[C@@H]2CO)ccc1O` [SILYBIN A], the IC50 in [6] was 223 µM.

As to `O=C(/C=C/c1cccc(OCc2ccccc2)c1)c1ccccc1`, the IC50 in [1] was 22 µM; in assay [2], 20 µM; in assay [3], 7.8 µM; in assay [4], 4.9 µM; in assay [5], 14.1 µM; in assay [6], 9.8 µM. Further, the 50% inhibitory concentration (IC50) in [7] came out at 42.4 µM; in assay [8], 23.5 µM; in assay [9], 8.5 µM; in assay [10], 6.7 µM; in assay [11], 25.5 µM.

On to `O=C(/C=C/c1ccccc1)c1ccccc1` [CHALCONE], for which the half-maximal inhibitory concentration (IC50) came to 23 µM in [1]; 6.7 µM in assay [2]; 6.4 µM in [3]; 33.4 µM in assay [4]; 10.7 µM in assay [5]; 12.6 µM in assay [6]. For the same compound, the concentration for half-maximal inhibition (IC50) in assay [7] is 50.1 µM; in assay [8] it was 26 µM; in [9], 13.7 µM; in [10] it was 67.5 µM; in assay [11], 21.1 µM.

In the case of `O=C(/C=C/c1cccc(OCc2ccccc2)c1)c1ccc([N+](=O)[O-])cc1`, the 50% inhibitory concentration (IC50) amounted to 82.4 µM in [1]; 23.3 µM in assay [2]; 26 µM in assay [3]; 49 µM in [4]; 59.3 µM in assay [5]; 17.5 µM in assay [6]. The IC50 came to 52.5 µM in assay [7]; 25.4 µM in assay [8]; 37.7 µM in assay [9]; 56.4 µM in [10]; 80.9 µM in assay [11].

With `O=C(/C=C/c1cccc(OCc2ccccc2)c1)c1cccc(Br)c1`, the half-maximal inhibitory concentration (IC50) in assay [1] came out at 9.2 µM; in assay [2], 6.9 µM; in assay [3], 7.2 µM; in assay [4], 5.7 µM; in assay [5], 7.1 µM; in assay [6] it was 7.9 µM. Moreover, the IC50 in assay [7] worked out at 9.1 µM; in assay [8], 6.4 µM; in [9], 8.3 µM; in [10], 6.3 µM; in assay [11], 7.1 µM.

Consider `COc1cc([C@H]2Oc3cc([C@H]4Oc5ccccc5C(=O)[C@@H]4O)ccc3O[C@@H]2CO)ccc1O`, for which, in assay [6], the half-inhibitory concentration (IC50) turned out to be 13.8 µM.
